Source: ChEMBL document CHEMBL5058577, “EUbOPEN Chemogenomics Library 2 (Multiplex)” (2022)

Test system: Fibroblast
Test: Multiplex assay against human fibroblast
Assay type: toxicity, cell-based
Method in brief: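 At seeding, live cells were stained with Hoechst33342, BioTracker Green Microtubule Cytoskeleton Dye, MitoTracker Red and Annexin V Alexa Fluor 680. After compound addition they were imaged on a CQ1 microscope at 37°C and 5% CO2, and CellPathfinder machine-learning gating sorted them into Hoechst high-intensity objects or normal cells, with normal cells further split into healthy, pyknosed or fragmented nuclei and pyknosed cells into mitotic or apoptotic. Tubulin, mitochondrial-mass and membrane-permeability phenotypes are given as per cents of cells with healthy nuclei.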

[1] = 12 h, 1 µM, compound concentration 1 uM, replicate 1
[2] = 12 h, 1 µM, compound concentration 1 uM, replicate 2
[3] = 12 h, 10 µM, compound concentration 10 uM, replicate 1
[4] = 12 h, 10 µM, compound concentration 10 uM, replicate 2
[5] = 24 h, 1 µM, compound concentration 1 uM, replicate 1
[6] = 24 h, 1 µM, compound concentration 1 uM, replicate 2
[7] = 24 h, 10 µM, compound concentration 10 uM, replicate 1
[8] = 24 h, 10 µM, compound concentration 10 uM, replicate 2
[9] = 48 h, 1 µM, compound concentration 1 uM, replicate 1
[10] = 48 h, 1 µM, compound concentration 1 uM, replicate 2
[11] = 48 h, 10 µM, compound concentration 10 uM, replicate 1
[12] = 48 h, 10 µM, compound concentration 10 uM, replicate 2

Nc1nc(-c2ccco2)c2cnn(Cc3ccccc3F)c2n1
Population Apoptotic (%) [1]: 50% | Population Fragmented Nuclei (%) [1]: 10% | Population Healthy Nuclei (%) [1]: 78% | Population Hoechst High Intensity Objects (%) [1]: 0% | Population Membrane Permeable-Phenotype (%) [1]: 1% | Population Mitochondria Different-Phenotype (%) [1]: 2% | Population Mitotic Cells (%) [1]: 50% | Population Normal (%) [1]: 99% | Population Pyknosed Nuclei (%) [1]: 11% | Population Tubulin-Different-Phenotype (%) [1]: 26% | Total Cell Count [1]: 189 | Population Apoptotic (%) [2]: 45% | Population Fragmented Nuclei (%) [2]: 31% | Population Healthy Nuclei (%) [2]: 50% | Population Hoechst High Intensity Objects (%) [2]: 6% | Population Membrane Permeable-Phenotype (%) [2]: 2% | Population Mitochondria Different-Phenotype (%) [2]: 5% | Population Mitotic Cells (%) [2]: 54% | Population Normal (%) [2]: 93% | Population Pyknosed Nuclei (%) [2]: 17% | Population Tubulin-Different-Phenotype (%) [2]: 42% | Total Cell Count [2]: 144 | Population Apoptotic (%) [3]: 54% | Population Fragmented Nuclei (%) [3]: 16% | Population Healthy Nuclei (%) [3]: 61% | Population Hoechst High Intensity Objects (%) [3]: 8% | Population Membrane Permeable-Phenotype (%) [3]: 0% | Population Mitochondria Different-Phenotype (%) [3]: 7% | Population Mitotic Cells (%) [3]: 45% | Population Normal (%) [3]: 91% | Population Pyknosed Nuclei (%) [3]: 21% | Population Tubulin-Different-Phenotype (%) [3]: 38% | Total Cell Count [3]: 123 | Population Apoptotic (%) [4]: 47% | Population Fragmented Nuclei (%) [4]: 39% | Population Healthy Nuclei (%) [4]: 44% | Population Hoechst High Intensity Objects (%) [4]: 10% | Population Membrane Permeable-Phenotype (%) [4]: 5% | Population Mitochondria Different-Phenotype (%) [4]: 13% | Population Mitotic Cells (%) [4]: 52% | Population Normal (%) [4]: 89% | Population Pyknosed Nuclei (%) [4]: 16% | Population Tubulin-Different-Phenotype (%) [4]: 51% | Total Cell Count [4]: 147 | Population Apoptotic (%) [5]: 50% | Population Fragmented Nuclei (%) [5]: 9% | Population Healthy Nuclei (%) [5]: 82% | Population Hoechst High Intensity Objects (%) [5]: 0% | Population Membrane Permeable-Phenotype (%) [5]: 0% | Population Mitochondria Different-Phenotype (%) [5]: 2% | Population Mitotic Cells (%) [5]: 50% | Population Normal (%) [5]: 100% | Population Pyknosed Nuclei (%) [5]: 7% | Population Tubulin-Different-Phenotype (%) [5]: 24% | Total Cell Count [5]: 180 | Population Apoptotic (%) [6]: 56% | Population Fragmented Nuclei (%) [6]: 29% | Population Healthy Nuclei (%) [6]: 53% | Population Hoechst High Intensity Objects (%) [6]: 6% | Population Membrane Permeable-Phenotype (%) [6]: 4% | Population Mitochondria Different-Phenotype (%) [6]: 5% | Population Mitotic Cells (%) [6]: 43% | Population Normal (%) [6]: 93% | Population Pyknosed Nuclei (%) [6]: 17% | Population Tubulin-Different-Phenotype (%) [6]: 37% | Total Cell Count [6]: 139 | Population Apoptotic (%) [7]: 70% | Population Fragmented Nuclei (%) [7]: 19% | Population Healthy Nuclei (%) [7]: 66% | Population Hoechst High Intensity Objects (%) [7]: 6% | Population Membrane Permeable-Phenotype (%) [7]: 1% | Population Mitochondria Different-Phenotype (%) [7]: 8% | Population Mitotic Cells (%) [7]: 29% | Population Normal (%) [7]: 93% | Population Pyknosed Nuclei (%) [7]: 14% | Population Tubulin-Different-Phenotype (%) [7]: 39% | Total Cell Count [7]: 127 | Population Apoptotic (%) [8]: 43% | Population Fragmented Nuclei (%) [8]: 43% | Population Healthy Nuclei (%) [8]: 44% | Population Hoechst High Intensity Objects (%) [8]: 8% | Population Membrane Permeable-Phenotype (%) [8]: 15% | Population Mitochondria Different-Phenotype (%) [8]: 5% | Population Mitotic Cells (%) [8]: 56% | Population Normal (%) [8]: 91% | Population Pyknosed Nuclei (%) [8]: 11% | Population Tubulin-Different-Phenotype (%) [8]: 46% | Total Cell Count [8]: 147 | Population Apoptotic (%) [9]: 45% | Population Fragmented Nuclei (%) [9]: 16% | Population Healthy Nuclei (%) [9]: 77% | Population Hoechst High Intensity Objects (%) [9]: 3% | Population Membrane Permeable-Phenotype (%) [9]: 2% | Population Mitochondria Different-Phenotype (%) [9]: 1% | Population Mitotic Cells (%) [9]: 54% | Population Normal (%) [9]: 96% | Population Pyknosed Nuclei (%) [9]: 6% | Population Tubulin-Different-Phenotype (%) [9]: 26% | Total Cell Count [9]: 182 | Population Apoptotic (%) [10]: 57% | Population Fragmented Nuclei (%) [10]: 41% | Population Healthy Nuclei (%) [10]: 48% | Population Hoechst High Intensity Objects (%) [10]: 6% | Population Membrane Permeable-Phenotype (%) [10]: 4% | Population Mitochondria Different-Phenotype (%) [10]: 9% | Population Mitotic Cells (%) [10]: 42% | Population Normal (%) [10]: 93% | Population Pyknosed Nuclei (%) [10]: 10% | Population Tubulin-Different-Phenotype (%) [10]: 37% | Total Cell Count [10]: 147 | Population Apoptotic (%) [11]: 80% | Population Fragmented Nuclei (%) [11]: 25% | Population Healthy Nuclei (%) [11]: 65% | Population Hoechst High Intensity Objects (%) [11]: 9% | Population Membrane Permeable-Phenotype (%) [11]: 0% | Population Mitochondria Different-Phenotype (%) [11]: 10% | Population Mitotic Cells (%) [11]: 20% | Population Normal (%) [11]: 90% | Population Pyknosed Nuclei (%) [11]: 9% | Population Tubulin-Different-Phenotype (%) [11]: 27% | Total Cell Count [11]: 115 | Population Apoptotic (%) [12]: 50% | Population Fragmented Nuclei (%) [12]: 50% | Population Healthy Nuclei (%) [12]: 38% | Population Hoechst High Intensity Objects (%) [12]: 5% | Population Membrane Permeable-Phenotype (%) [12]: 16% | Population Mitotic Cells (%) [12]: 50% | Population Normal (%) [12]: 94% | Population Pyknosed Nuclei (%) [12]: 10% | Population Tubulin-Different-Phenotype (%) [12]: 51% | Total Cell Count [12]: 155
